Reference: ChEMBL document CHEMBL4765447, “Design, synthesis and biological evaluation of diamino substituted cyclobut-3-ene-1,2-dione derivatives for the treatment of drug-resistant tuberculosis” (Eur J Med Chem, 2020)
In brackets after ≈: the same amount, converted by molar mass.

Experiments:
[1] = test system: Mycobacterium tuberculosis H37Rv; assay: Inhibition of ATP synthase in Mycobacterium tuberculosis H37Rv assessed as reduction in bacterial growth incubated for 7 days by microplate alamar blue assay; conditions: time 7.0 day
Summary of the method: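 Microplate alamar blue assay. Strains grown to late log phase in 7H9 broth with 0.2% glycerol, 0.05% Tween 80 and 10% ADC, then washed, filtered (8 µm) and frozen. Twofold compound dilutions with 2×10^5 CFU per well at 37 °C. On day 7, Tween 80 and alamar blue added; after 16–24 h, fluorescence read at 530/590 nm. MIC is the lowest concentration giving ≥90% fluorescence reduction versus bacterium-only controls.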

Vero = assay: Cytotoxicity against African green monkey Vero cells assessed as reduction in cell viability measured after 48 hrs by MTT assay; assay type: cell-based; conditions: Chlorocebus sabaeus
Summary of the method: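 Vero cells grown in RPMI1640 with 10% FBS at 37 °C, 5% CO2, seeded at 4×10^5 cells/mL. Threefold dilutions from 64 to 0.26 µg/mL final, incubated 48 h at 37 °C. Monolayers washed with HBSS, then MTT added for 4 h. Absorbance read at 492 nm.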

[2] = Half life in CD-1 mouse hepatocytes at 1 uM measured after 30 mins by LC-MS/MS analysis; assay type: ADME, cell-based, Hepatocyte
Summary of the method: (§1)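 Pooled male CD-1 mouse or pooled human hepatocytes, pre-incubated 20 min at 37 °C in CO2. Compound at 1 µM final with 1 million cells/mL. Samples taken at 0 and 30 min, quenched and centrifuged 15 min at 4 °C. Parent compound remaining measured by LC-MS/MS.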

[3] = Half life in human hepatocytes at 1 uM measured after 30 mins by LC-MS/MS analysis; assay type: ADME, cell-based, Hepatocyte; summary of the method: as §1
[4] = Intrinsic clearance in CD-1 mouse hepatocytes at 1 uM measured after 30 mins by LC-MS/MS analysis; assay type: ADME, cell-based, Hepatocyte; conditions: 0.5 h; summary of the method: as §1
[5] = Intrinsic clearance in human hepatocytes at 1 uM measured after 30 mins by LC-MS/MS analysis; assay type: ADME, cell-based, Hepatocyte; conditions: 0.5 h; summary of the method: as §1
[6] = target: Voltage-gated inwardly rectifying potassium channel KCNH2 (Homo sapiens, UniProt Q12809); assay: Inhibition of human ERG stably expressed in HEK293 cells by whole-cell manual patch clamp method; assay type: cell-based
[7] = Cmax in Balb/c mouse at 50 mg/kg, po by LC-MS analysis; assay type: ADME, organism-based; set-up: route oral, dose 50 mg/kg; conditions: in vivo
Summary of the method: (§2)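 Male Balb/c mice (26–27 g), three per route. Single dose of 50 mg/kg p.o. in 0.5% carboxymethyl cellulose (5 mg/mL), or 5 mg/kg i.v. in 10% DMSO/50% PEG400/40% water (1 mg/mL). Blood taken at 5, 15, 30 min, 1, 2, 4, 7 and 24 h. Plasma extracted with acetonitrile (terfenadine internal standard) and quantified by LC-MS/MS in positive ESI. Non-compartmental analysis. F = dose-corrected AUC p.o./i.v.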

[8] = Tmax in Balb/c mouse at 50 mg/kg, po by LC-MS analysis; assay type: ADME, organism-based; conditions: in vivo; summary of the method: as §2
[9] = Elimination half life in Balb/c mouse at 50 mg/kg, po by LC-MS analysis; assay type: ADME, organism-based; conditions: in vivo, read-out: beta t1/2 (converted); summary of the method: as §2
[10] = AUC (0 to t) in Balb/c mouse at 50 mg/kg, po by LC-MS analysis; assay type: ADME, organism-based; set-up: dose 50 mg/kg; conditions: in vivo; summary of the method: as §2
[11] = AUC (0 to infinity) in Balb/c mouse at 50 mg/kg, po by LC-MS analysis; assay type: ADME, organism-based; set-up: route oral, time infinity, dose 50 mg/kg; conditions: in vivo; summary of the method: as §2
[12] = MRT (0 to infinity) in Balb/c mouse at 50 mg/kg, po by LC-MS analysis; assay type: ADME, organism-based; conditions: in vivo; summary of the method: as §2
[13] = Oral bioavailability in Balb/c mouse at 50 mg/kg by LC-MS analysis; assay type: ADME, organism-based; conditions: in vivo; summary of the method: as §2
[14] = Elimination half life in Balb/c mouse at 5 mg/kg, iv by LC-MS analysis; assay type: ADME, organism-based; conditions: in vivo, read-out: beta t1/2 (converted); summary of the method: as §2
[15] = AUC (0 to t) in Balb/c mouse at 5 mg/kg, iv by LC-MS analysis; assay type: ADME, organism-based; set-up: dose 5 mg/kg; conditions: in vivo; summary of the method: as §2
[16] = AUC (0 to infinity) in Balb/c mouse at 5 mg/kg, iv by LC-MS analysis; assay type: ADME, organism-based; set-up: time infinity, route intravenous, dose 5 mg/kg; conditions: in vivo; summary of the method: as §2
[17] = MRT (0 to infinity) in Balb/c mouse at 5 mg/kg, iv by LC-MS analysis; assay type: ADME, organism-based; conditions: in vivo; summary of the method: as §2
[18] = Clearance in Balb/c mouse at 5 mg/kg, iv by LC-MS analysis; assay type: ADME, organism-based; conditions: in vivo; summary of the method: as §2

Chain of Voltage-gated inwardly rectifying potassium channel KCNH2 (Q12809 whole entry): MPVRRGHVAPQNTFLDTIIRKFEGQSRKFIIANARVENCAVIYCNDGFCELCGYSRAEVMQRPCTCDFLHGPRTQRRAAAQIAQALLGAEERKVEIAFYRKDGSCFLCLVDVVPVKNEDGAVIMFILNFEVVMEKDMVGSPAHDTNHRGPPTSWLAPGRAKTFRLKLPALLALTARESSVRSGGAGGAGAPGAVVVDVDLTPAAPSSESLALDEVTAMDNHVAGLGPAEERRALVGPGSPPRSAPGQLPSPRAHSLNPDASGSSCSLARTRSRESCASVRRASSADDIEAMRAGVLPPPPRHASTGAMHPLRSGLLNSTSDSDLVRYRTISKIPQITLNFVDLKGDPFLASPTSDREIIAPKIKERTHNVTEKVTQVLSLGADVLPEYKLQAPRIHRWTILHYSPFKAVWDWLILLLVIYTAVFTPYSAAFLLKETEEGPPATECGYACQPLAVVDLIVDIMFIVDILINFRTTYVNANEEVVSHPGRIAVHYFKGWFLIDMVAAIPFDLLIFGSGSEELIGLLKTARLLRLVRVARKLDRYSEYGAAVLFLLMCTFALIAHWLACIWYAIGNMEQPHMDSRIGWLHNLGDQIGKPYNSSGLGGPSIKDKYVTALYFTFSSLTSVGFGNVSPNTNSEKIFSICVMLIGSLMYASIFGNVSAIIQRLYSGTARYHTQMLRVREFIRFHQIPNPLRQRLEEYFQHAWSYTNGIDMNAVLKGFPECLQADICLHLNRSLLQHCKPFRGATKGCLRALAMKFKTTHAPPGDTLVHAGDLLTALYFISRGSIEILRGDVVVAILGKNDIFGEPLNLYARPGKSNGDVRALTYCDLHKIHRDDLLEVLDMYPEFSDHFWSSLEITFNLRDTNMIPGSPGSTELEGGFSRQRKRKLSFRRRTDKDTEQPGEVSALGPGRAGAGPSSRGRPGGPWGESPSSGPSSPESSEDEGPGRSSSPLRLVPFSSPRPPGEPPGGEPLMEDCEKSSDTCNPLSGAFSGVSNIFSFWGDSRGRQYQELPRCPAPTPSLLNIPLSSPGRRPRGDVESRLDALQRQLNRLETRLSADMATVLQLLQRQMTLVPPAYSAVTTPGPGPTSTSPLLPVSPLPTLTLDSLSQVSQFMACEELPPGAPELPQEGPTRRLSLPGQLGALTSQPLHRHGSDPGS

Compound	MIC=>90 [1]	IC50 (Vero)	further results
Cc1ccc(CNc2c(Nc3ccc(N4CCSCC4)cc3)c(=O)c2=O)nc1	> 32 mg/L	–	–
O=c1c(NCc2ccccn2)c(Nc2ccc(N3CCOCC3)nc2)c1=O	> 32 mg/L	–	–
O=c1c(NCc2ccccn2)c(Nc2ccc(N3CCOCC3)cc2)c1=O	3.75 mg/L (≈ 10.3 µM)	> 64 mg/L	half-life at 1 µM [2]: > 93.2 min; half-life at 1 µM [3]: > 93.2 min; intrinsic clearance [4]: < 7.4 µL/min; intrinsic clearance [5]: < 7.4 µL/min; IC50 [6]: > 30 µM
O=C1OCC(NCc2cccnc2)=C1c1ccc(N2CCOCC2)cc1	> 32 mg/L	–	–
O=c1c(NCc2ccccn2)c(Nc2ccc(N3CCOCC3)cn2)c1=O	> 32 mg/L	–	–
O=c1c(NCc2ccccn2)c(Nc2ccc3[nH]ccc3c2)c1=O	> 32 mg/L	–	–
O=C1NC(=O)C(c2ccc(N3CCOCC3)cc2)=C1NCc1ccccn1	> 32 mg/L	–	–
O=C1CCc2cc(Nc3c(NCc4ccccn4)c(=O)c3=O)ccc21	3.46 mg/L (≈ 10.4 µM)	> 64 mg/L	–
O=c1c(NCc2cccnc2)c(Nc2ccc(N3CCSCC3)cc2)c1=O	> 32 mg/L	–	–
O=C1OCC(c2ccc(N3CCOCC3)cc2)=C1NCc1cccnc1	> 32 mg/L	–	–
O=c1c(NCc2ccccn2)c(Nc2ccc3sccc3c2)c1=O	> 32 mg/L	–	–
COc1cc(Nc2c(NCc3ccccn3)c(=O)c2=O)ccc1N1CCSCC1	> 32 mg/L	–	–
O=c1c(NCc2ccccn2)c(-c2ccc(N3CCOCC3)cc2)c1=O	0.12 mg/L (≈ 0.343 µM)	> 64 mg/L	half-life at 1 µM [2]: 17.1 min; half-life at 1 µM [3]: 31.7 min; intrinsic clearance [4]: 40.6 µL/min; intrinsic clearance [5]: 21.9 µL/min; IC50 [6]: > 30 µM
O=C1OCC(NCc2ccccn2)=C1c1ccc(N2CCOCC2)cc1	> 32 mg/L	–	–
O=c1c(NCc2ccccn2)c(Nc2ccc(N3CCCCC3)cc2)c1=O	3.76 mg/L (≈ 10.4 µM)	–	–
O=c1c(NCc2ccccn2)c(Nc2ccc3scnc3c2)c1=O	0.963 mg/L (≈ 2.86 µM)	> 64 mg/L	IC50 [6]: > 10 µM
O=c1c(NCc2ccccn2)c(Nc2ccc(N3CC[S+]([O-])CC3)cc2)c1=O	15.8 mg/L (≈ 39.9 µM)	–	–
CO[C@H]1/C=C/O[C@@]2(C)Oc3c(C)c(O)c4c(O)c(c(/C=N/N5CCN(C)CC5)c(O)c4c3C2=O)NC(=O)/C(C)=C\C=C\[C@H](C)[C@H](O)[C@@H](C)[C@@H](O)[C@@H](C)[C@H](OC(C)=O)[C@@H]1C	0.015 mg/L (≈ 0.0182 µM)	–	–
N#Cc1cc(Nc2c(NCc3ccccn3)c(=O)c2=O)ccc1N1CCSCC1	1.23 mg/L (≈ 3.04 µM)	> 64 mg/L	–
O=C1NC(=O)C(c2ccc(N3CCOCC3)cc2)=C1NCc1cccnc1	> 32 mg/L	–	–
O=c1c(NCc2ccccn2)c(Nc2ccc3c(c2)OCO3)c1=O	0.452 mg/L (≈ 1.4 µM)	> 64 mg/L	half-life at 1 µM [2]: 17 min; half-life at 1 µM [3]: > 93.2 min; intrinsic clearance [4]: 40.8 µL/min; intrinsic clearance [5]: < 7.4 µL/min; IC50 [6]: > 30 µM; Cmax [7]: 1.33 µg/mL; Tmax [8]: 49.8 min; half-life [9]: 30.6 min; AUC(0-t) [10]: 2.2 µg·h/mL; AUC(0-inf) [11]: 2.2 µg·h/mL; MRT inf [12]: 81.6 min; bioavailability [13]: 13.1%; half-life [14]: 19.8 min; AUC(0-t) [15]: 1.67 µg·h/mL; AUC(0-inf) [16]: 1.67 µg·h/mL; MRT inf [17]: 16.8 min; clearance [18]: 3.08 L/h/kg
O=C1CCCc2cc(Nc3c(NCc4ccccn4)c(=O)c3=O)ccc21	0.739 mg/L (≈ 2.13 µM)	> 64 mg/L	half-life at 1 µM [2]: 10.3 min; half-life at 1 µM [3]: 41.9 min; intrinsic clearance [4]: 67.2 µL/min; intrinsic clearance [5]: 16.6 µL/min
O=c1c(NCc2ccccn2)c(Nc2ccc3c(c2)OCCCO3)c1=O	2.22 mg/L (≈ 6.32 µM)	> 64 mg/L	–

Compound	MIC=>90 [1]	IC50 (Vero)	further results
Cc1cc(Nc2c(NCc3ccccn3)c(=O)c2=O)ccc1N1CCOCC1	2.45 mg/L (≈ 6.48 µM)	> 64 mg/L	–
O=C1CCc2ccc(Nc3c(NCc4ccccn4)c(=O)c3=O)cc21	1.83 mg/L (≈ 5.5 µM)	> 64 mg/L	–
O=C1OCC(c2ccc(N3CCOCC3)cc2)=C1NCc1ccccn1	> 32 mg/L	–	–
CN(C)c1ccc(Nc2c(NCc3ccccn3)c(=O)c2=O)cc1	2 mg/L (≈ 6.19 µM)	–	–
Cc1cc(Nc2c(NCc3ccccn3)c(=O)c2=O)ccc1N1CCSCC1	0.496 mg/L (≈ 1.26 µM)	> 64 mg/L	half-life at 1 µM [2]: 5.4 min; half-life at 1 µM [3]: 9 min; intrinsic clearance [4]: 127.8 µL/min; intrinsic clearance [5]: 77 µL/min; IC50 [6]: > 10 µM
O=C1NC(=O)C(c2ccc(N3CCOCC3)cc2)=C1NCc1ccncc1	> 32 mg/L	–	–
O=c1c(NCc2ccccn2)c(Nc2ccc(N3CCSCC3)c(C(F)(F)F)c2)c1=O	9.4 mg/L (≈ 21 µM)	–	–
O=c1c(NCc2ccccn2)c(Nc2ccc(Cl)cc2)c1=O	7.7 mg/L (≈ 24.5 µM)	–	–
O=c1c(NCc2ccccn2)c(Nc2cccc(N3CCSCC3)c2)c1=O	> 32 mg/L	–	–
COc1ccccc1Nc1c(NCc2ccccn2)c(=O)c1=O	> 32 mg/L	–	–
O=c1c(NCc2ccccn2)c(Nc2ccc(N3CCSCC3)cc2)c1=O	1.54 mg/L (≈ 4.06 µM)	> 64 mg/L	half-life at 1 µM [2]: 12.6 min; half-life at 1 µM [3]: 12.1 min; intrinsic clearance [4]: 55.1 µL/min; intrinsic clearance [5]: 57.2 µL/min; IC50 [6]: > 30 µM
O=c1c(NCc2ccccn2)c(Nc2ccc3c(c2)OCCO3)c1=O	1.89 mg/L (≈ 5.59 µM)	> 64 mg/L	–
Cc1cccc(CNc2c(Nc3ccc(N4CCSCC4)cc3)c(=O)c2=O)n1	3.65 mg/L (≈ 9.24 µM)	–	–
O=c1c(NCc2ccccn2)c(Nc2ccc3ncsc3c2)c1=O	1.91 mg/L (≈ 5.68 µM)	> 64 mg/L	–
O=c1c(NCc2ccccn2)c(Nc2ccc(N3CCCOCC3)cc2)c1=O	6.65 mg/L (≈ 17.6 µM)	–	–
COc1ccc(Nc2c(NCc3ccccn3)c(=O)c2=O)cc1	3.42 mg/L (≈ 11 µM)	–	–
O=c1c(NCc2ccccn2)c(Nc2ccc3c(c2)CCC3)c1=O	0.979 mg/L (≈ 3.07 µM)	> 64 mg/L	half-life at 1 µM [2]: 11.1 min; half-life at 1 µM [3]: 10.3 min; intrinsic clearance [4]: 62.4 µL/min; intrinsic clearance [5]: 67.1 µL/min; IC50 [6]: > 30 µM
NNC(=O)c1ccncc1	0.019 mg/L (≈ 0.139 µM)	–	–
O=C1OCC(NCc2ccccn2)=C1c1ccc(N2CCSCC2)cc1	> 32 mg/L	–	–
O=C1COCCN1c1ccc(Nc2c(NCc3ccccn3)c(=O)c2=O)cc1	7.75 mg/L (≈ 20.5 µM)	–	–
COc1cccc(Nc2c(NCc3ccccn3)c(=O)c2=O)c1	6.02 mg/L (≈ 19.5 µM)	–	–
O=c1c(NCc2ccccn2)c(Nc2ccc(C(F)(F)F)cc2)c1=O	14.9 mg/L (≈ 42.9 µM)	–	–
